Assays:
Rattus norvegicus [1] = experiment: Evaluated for the distribution of radioactivity in tissues of female Fischer rats kidneys after 5 minutes intravenous administration; dose/g, range 9.87-11.9; format: ADME, organism-based, Kidney; conditions: in vivo
Rattus norvegicus [2] = experiment: Evaluated for the distribution of radioactivity in tissues of female Fischer rats kidneys after 60 minutes intravenous administration; dose/g, range 3.33-4.68; format: ADME, organism-based, Kidney; conditions: in vivo, 1 h
Rattus norvegicus [3] = experiment: Evaluated for the distribution of radioactivity in tissues of female Fischer rats thyroid after 60 minutes intravenous administration; dose/g, range 55-102; format: ADME, organism-based, Thyroid gland; conditions: in vivo, 1 h
Method in brief: (§1)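 Female Fischer 344 rats (10-12 weeks, 170-200 g), fed ad libitum, got a single iv tail-vein injection under ether anaesthesia of the 125I-labelled cation (2.85-8.38 μCi). The tracer was dissolved in Me2SO, diluted with saline to 1% Me2SO and filtered. At the set times rats were killed by cervical fracture and blood taken by cardiac puncture. Organs were rinsed, blotted, weighed and gamma-counted against injectate standards. Results are %dose/g, mean and range, n=5. Thyroid weight was taken as 7.5 mg/100 g body weight.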

Rattus norvegicus [4] = experiment: Evaluated for the distribution of radioactivity in tissues of female Fischer rats blood after 60 minutes intravenous administration; dose/g, range 0.16-0.21; format: ADME, organism-based; conditions: in vivo, 1 h
Rattus norvegicus [5] = experiment: Evaluated for the distribution of radioactivity in tissues of female Fischer rats lungs after 30 minutes intravenous administration; dose/g, range 1.07-1.30; format: ADME, organism-based, Lung; conditions: in vivo, 0.5 h; method in brief: as §1
Rattus norvegicus [6] = experiment: Evaluated for the distribution of radioactivity in tissues of female Fischer rats lungs after 5 minutes intravenous administration; dose/g, range 1.20-1.52; format: ADME, organism-based, Lung; conditions: in vivo; method in brief: as §1
Rattus norvegicus [7] = experiment: Evaluated for the distribution of radioactivity in tissues of female Fischer rats lungs after 60 minutes intravenous administration; dose/g, range 0.97-1.54; format: ADME, organism-based, Lung; conditions: in vivo, 1 h; method in brief: as §1
Rattus norvegicus [8] = experiment: Evaluated for the distribution of radioactivity in tissues of female Fischer rats blood after 30 minutes intravenous administration; dose/g, range 0.25-0.32; format: ADME, organism-based; conditions: in vivo, 0.5 h
Rattus norvegicus [9] = experiment: Evaluated for the distribution of radioactivity in tissues of female Fischer rats thyroid after 30 minutes intravenous administration; dose/g, range 33-60; format: ADME, organism-based, Thyroid gland; conditions: in vivo, 0.5 h; method in brief: as §1
Rattus norvegicus [10] = experiment: Evaluated for the distribution of radioactivity in tissues of female Fischer rats thyroid after 5 minutes intravenous administration; dose/g, range 29-36; format: ADME, organism-based, Thyroid gland; conditions: in vivo; method in brief: as §1
Rattus norvegicus [11] = experiment: Evaluated for the distribution of radioactivity in tissues of female Fischer rats blood after 5 minutes intravenous administration; dose/g, range 0.44-0.52; format: ADME, organism-based; conditions: in vivo
Rattus norvegicus [12] = experiment: Evaluated for the distribution of radioactivity in tissues of female Fischer rats kidneys after 30 minutes intravenous administration; dose/g, range 6.28-7.41; format: ADME, organism-based, Kidney; conditions: in vivo, 0.5 h
Rattus norvegicus [13] = experiment: Evaluated for the distribution of radioactivity in tissues of female Fischer rats heart after 5 minutes intravenous administration; dose/g, range 2.72-3.52; format: ADME, organism-based; conditions: in vivo
Rattus norvegicus [14] = experiment: Evaluated for the distribution of radioactivity in tissues of female Fischer rats heart after 60 minutes intravenous administration; dose/g, range 2.88-4.32; format: ADME, organism-based; conditions: in vivo, 1 h
Rattus norvegicus [15] = experiment: Evaluated for the distribution of radioactivity in tissues of female Fischer rats liver after 30 minutes intravenous administration.; dose/g, range 0.23-0.29; format: ADME, organism-based; conditions: in vivo, 0.5 h
Rattus norvegicus [16] = experiment: Evaluated for the distribution of radioactivity in tissues of female Fischer rats liver after 5 minutes intravenous administration; dose/g, range 0.93-1.20; format: ADME, organism-based; conditions: in vivo; method in brief: as §1
Rattus norvegicus [17] = experiment: Evaluated for the distribution of radioactivity in tissues of female Fischer rats liver after 60 minutes intravenous administration; dose/g, range 0.14-0.19; format: ADME, organism-based; conditions: in vivo, 1 h; method in brief: as §1
Rattus norvegicus [18] = experiment: Evaluated for the distribution of radioactivity in tissues of female Fischer rats heart after 30 minutes intravenous administration; dose/g, range 2.47-2.96; format: ADME, organism-based; conditions: in vivo, 0.5 h
Rattus norvegicus [19] = experiment: Evaluated for the distribution of radioactivity in tissues of female Fischer rats liver after 60 minutes intravenous administration; dose/g, range 0.15-0.19; format: ADME, organism-based; conditions: in vivo, 1 h; method in brief: as §1
Rattus norvegicus [20] = experiment: Evaluated for the distribution of radioactivity in tissues of female Fischer rats kidneys after 60 minutes intravenous administration; dose/g, range 5.02-6.57; format: ADME, organism-based, Kidney; conditions: in vivo, 1 h
Rattus norvegicus [21] = experiment: Evaluated for the distribution of radioactivity in tissues of female Fischer rats kidneys after 5 minutes intravenous administration; dose/g, range 11.7-14.6; format: ADME, organism-based, Kidney; conditions: in vivo
Rattus norvegicus [22] = experiment: Evaluated for the distribution of radioactivity in tissues of female Fischer rats blood after 60 minutes intravenous administration; dose/g, range 0.15-0.20; format: ADME, organism-based; conditions: in vivo, 1 h
Rattus norvegicus [23] = experiment: Evaluated for the distribution of radioactivity in tissues of female Fischer rats lungs after 30 minutes intravenous administration; dose/g, range 1.12-1.39; format: ADME, organism-based, Lung; conditions: in vivo, 0.5 h; method in brief: as §1
Rattus norvegicus [24] = experiment: Evaluated for the distribution of radioactivity in tissues of female Fischer rats lungs after 5 minutes intravenous administration; dose/g, range 1.18-1.44; format: ADME, organism-based, Lung; conditions: in vivo; method in brief: as §1
Rattus norvegicus [25] = experiment: Evaluated for the distribution of radioactivity in tissues of female Fischer rats lungs after 60 minutes intravenous administration; dose/g, range 0.94-1.36; format: ADME, organism-based, Lung; conditions: in vivo, 1 h; method in brief: as §1
Rattus norvegicus [26] = experiment: Evaluated for the distribution of radioactivity in tissues of female Fischer rats blood after 30 minutes intravenous administration; dose/g, range 0.18-0.24; format: ADME, organism-based; conditions: in vivo, 0.5 h
Rattus norvegicus [27] = experiment: Evaluated for the distribution of radioactivity in tissues of female Fischer rats thyroid after 30 minutes intravenous administration; dose/g, range 29-44; format: ADME, organism-based, Thyroid gland; conditions: in vivo, 0.5 h; method in brief: as §1
Rattus norvegicus [28] = experiment: Evaluated for the distribution of radioactivity in tissues of female Fischer rats thyroid after 5 minutes intravenous administration; dose/g, range 16-32; format: ADME, organism-based, Thyroid gland; conditions: in vivo; method in brief: as §1
Rattus norvegicus [29] = experiment: Evaluated for the distribution of radioactivity in tissues of female Fischer rats thyroid after 60 minutes intravenous administration; dose/g, range 32-43; format: ADME, organism-based, Thyroid gland; conditions: in vivo, 1 h; method in brief: as §1
Rattus norvegicus [30] = experiment: Evaluated for the distribution of radioactivity in tissues of female Fischer rats blood after 5 minutes intravenous administration; dose/g, range 0.32-0.46; format: ADME, organism-based; conditions: in vivo
Rattus norvegicus [31] = experiment: Evaluated for the distribution of radioactivity in tissues of female Fischer rats heart after 60 minutes intravenous administration; dose/g, range 3.21-3.92; format: ADME, organism-based; conditions: in vivo, 1 h
Rattus norvegicus [32] = experiment: Evaluated for the distribution of radioactivity in tissues of female Fischer rats kidneys after 30 minutes intravenous administration; dose/g, range 6.47-10.2; format: ADME, organism-based, Kidney; conditions: in vivo, 0.5 h
Rattus norvegicus [33] = experiment: Evaluated for the distribution of radioactivity in tissues of female Fischer rats heart after 30 minutes intravenous administration; dose/g, range 2.67-3.69; format: ADME, organism-based; conditions: in vivo, 0.5 h
Rattus norvegicus [34] = experiment: Evaluated for the distribution of radioactivity in tissues of female Fischer rats heart after 5 minutes intravenous administration; dose/g, range 2.82-3.86; format: ADME, organism-based; conditions: in vivo
Rattus norvegicus [35] = experiment: Evaluated for the distribution of radioactivity in tissues of female Fischer rats liver after 30 minutes intravenous administration; dose/g, range 0.22-0.30; format: ADME, organism-based; conditions: in vivo, 0.5 h
Rattus norvegicus [36] = experiment: Evaluated for the distribution of radioactivity in tissues of female Fischer rats liver after 5 minutes intravenous administration; dose/g, range 1.06-1.70; format: ADME, organism-based; conditions: in vivo; method in brief: as §1

I/C=C/CCC[P+](C1CCCCC1)(C1CCCCC1)C1CCCCC1.[I-]
Distribution (Rattus norvegicus [1]): 11.06%
Distribution (Rattus norvegicus [2]): 4.15%
Distribution (Rattus norvegicus [3]): 71%
Distribution (Rattus norvegicus [4]): 0.19%
Distribution (Rattus norvegicus [5]): 1.2%
Distribution (Rattus norvegicus [6]): 1.31%
Distribution (Rattus norvegicus [7]): 1.16%
Distribution (Rattus norvegicus [8]): 0.28%
Distribution (Rattus norvegicus [9]): 45%
Distribution (Rattus norvegicus [10]): 31%
Distribution (Rattus norvegicus [11]): 0.47%
Distribution (Rattus norvegicus [12]): 6.89%
Distribution (Rattus norvegicus [13]): 2.99%
Distribution (Rattus norvegicus [14]): 3.42%
Distribution (Rattus norvegicus [15]): 0.25%
Distribution (Rattus norvegicus [16]): 1.06%
Distribution (Rattus norvegicus [17]): 0.17%
Distribution (Rattus norvegicus [18]): 2.67%

I/C=C/CCC[P+](c1ccccc1)(C1CCCCC1)C1CCCCC1.[I-]
Distribution (Rattus norvegicus [19]): 0.17%
Distribution (Rattus norvegicus [20]): 5.66%
Distribution (Rattus norvegicus [21]): 13.07%
Distribution (Rattus norvegicus [22]): 0.17%
Distribution (Rattus norvegicus [23]): 1.24%
Distribution (Rattus norvegicus [24]): 1.32%
Distribution (Rattus norvegicus [25]): 1.15%
Distribution (Rattus norvegicus [26]): 0.2%
Distribution (Rattus norvegicus [27]): 38%
Distribution (Rattus norvegicus [28]): 25%
Distribution (Rattus norvegicus [29]): 39%
Distribution (Rattus norvegicus [30]): 0.37%
Distribution (Rattus norvegicus [31]): 3.47%
Distribution (Rattus norvegicus [32]): 8.41%
Distribution (Rattus norvegicus [33]): 3.17%
Distribution (Rattus norvegicus [34]): 3.44%
Distribution (Rattus norvegicus [35]): 0.26%
Distribution (Rattus norvegicus [36]): 1.39%

Source: ChEMBL document CHEMBL1122900, “Effects of alkyl and aryl substitution on the myocardial specificity of radioiodinated phosphonium, arsonium, and ammonium cations” (J Med Chem, 1985)
